Assay [1] has as its system Escherichia coli. Briefly: Antibacterial activity against TEM1 beta-lactamase Escherichia coli IV-3-2 by agar diffusion assay. In kind it is functional. In short, it runs like this: (§1)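 Test bacteria at 10^6 CFU/ml were suspended in melted nutrient agar and poured into Petri dishes. 9 mm wells were cut and each filled with 50 µl of a 0.2 mM compound solution. Inhibition zones were read after 18 h at 37 °C. Growth of colonies inside the zone was flagged.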
A general note: Agar diffusion results depend on both activity and mobility in agar.

For assay [2], the system named is Mycobacterium. Briefly: Antibacterial activity against wild type Mycobacterium vaccae IMET10670 by agar diffusion assay. In kind it is functional, Mycolicibacterium vaccae. In short, it runs like this: as §1
In assay [3] the test system is Pseudomonas aeruginosa. Briefly: Antibacterial activity against PSE1 beta-lactamase Pseudomonas aeruginosa IV-3-13 by agar diffusion assay. In kind it is functional. In short, it runs like this:
as §1

Assay [4] has as its system Staphylococcus aureus. In words: Antibacterial activity against wild type Staphylococcus aureus SG 511 by agar diffusion assay. It counts as functional. Summed up:
as §1

Assay [5] has as its system Enterococcus faecalis. Briefly: Antibacterial activity against VRE Enterococcus faecalis 1528 by agar diffusion assay. It counts as functional. Summed up:
as §1

Assay [6] relates to Staphylococcus aureus. Briefly: Antibacterial activity against MRSA Staphylococcus aureus 134/93 by agar diffusion assay. It counts as functional. In short, it runs like this: as §1
The subject of assay [7] is Enterobacter cloacae. Briefly: Antibacterial activity against ampC beta-lactamase Enterobacter cloacae P99 by agar diffusion assay. It counts as functional.
Assay [8] has as its system Escherichia coli. Briefly: Antibacterial activity against wild type Escherichia coli DC0 by agar diffusion assay. In kind it is functional. Summed up:
as §1

Assay [9] has as its system Escherichia coli. In words: Antibacterial activity against Escherichia coli ATCC 33475 by agar diffusion assay. It counts as functional. In short, it runs like this:
as §1

In assay [10] the test system is Klebsiella pneumoniae. In words: Antibacterial activity against Klebsiella pneumoniae ATCC 8308 by agar diffusion assay. In kind it is functional. Summed up: as §1
Assay [11] deals with Salmonella enterica. Briefly: Antibacterial activity against Salmonella enterica ATCC 13311 by agar diffusion assay. In kind it is functional. In short, it runs like this: as §1
Assay [12] relates to Escherichia coli. Briefly: Antibacterial activity against Escherichia coli X580 by agar diffusion assay. It counts as functional. Summed up: as §1
Assay [13] concerns Beta-lactamase (Bacillus cereus). In words: Inhibition of Bacillus cereus penicillinase.
The subject of assay [14] is Candida albicans. Briefly: Antifungal activity against Candida albicans BMSY 212 by agar diffusion assay. In kind it is functional. Summed up: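 Agar-well diffusion: Candida albicans at 10^6 CFU/ml was seeded in melted nutrient agar and poured into plates. Compound was loaded as 50 µl of a 0.2 mM solution into 9 mm holes. Plates were incubated at 30 °C and the inhibition zones recorded.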

Structures are written as SMILES. Active and inactive are the calls of the source. The rule behind the calls is not given here.

As to `O=C(O)c1cn(C2CC2)c2cc(N3CCNCC3)c(F)cc2c1=O` [CIPROFLOXACIN], the “inhibition zone (IZ)” value in [1] came out at 27 mm; in [2], 38 mm; in assay [3], 35 mm; in assay [4] it was 29 mm; in assay [5], 24 mm; in [6], 0 mm.
In the case of `CO/N=C(\C(=O)N[C@@H]1C(=O)N2C(C(=O)O)=C(COC(C)=O)CS[C@H]12)c1csc(N)n1` [CEFOTAXIME], the “inhibition zone (IZ)” value is on record as 0 mm in assay [7]; 21 mm in [8]; 28 mm in assay [1]; 0 mm in [2]; 26 mm in assay [4]; 22 mm in assay [5]. For the same compound, the “inhibition zone (IZ)” value in assay [6] worked out at 0 mm.
For `C[C@@H](NC(=O)Cc1ccccc1)C(=O)N1O[C@H](C(=O)O)C[C@@H]1C(=O)O`, the “inhibition zone (IZ)” value in [9] is reported as 0 mm; in assay [10], 0 mm; in [11] it was 0 mm; in assay [12], 25 mm.
Take `C[C@H](NC(=O)Cc1ccccc1)C(=O)N1O[C@H](C(=O)O)C[C@@H]1C(=O)O`: in [13], the inhibition result is “inactive”. The “inhibition zone (IZ)” value in assay [9] turned out to be 0 mm; in assay [10] it was 0 mm; in [11], 0 mm; in assay [12] it was 20 mm.
`O=C(Cc1ccccc1)NCC(=O)N1O[C@H](C(=O)O)C[C@@H]1C(=O)O`: the “inhibition zone (IZ)” value in assay [7], in assay [8], in [1], in assay [2], in assay [14] and in assay [3] was 0 mm each time. The “inhibition zone (IZ)” value in assay [9] was found to be 0 mm; in [10], 0 mm; in assay [4], 0 mm; in assay [11], 0 mm; in [12], 26 mm; in assay [5], 0 mm. In addition, the “inhibition zone (IZ)” value in assay [6] is 0 mm.
Regarding `CC1(C)S[C@@H]2[C@H](NC(=O)Cc3ccccc3)C(=O)N2[C@H]1C(=O)O` [PENICILLIN G], the “inhibition zone (IZ)” value in [9] was 23 mm; in [10], 12 mm; in assay [11] it was 37 mm; in assay [12], 54 mm.
Regarding `N[C@@H](C(=O)N[C@@H]1C(=O)N2C(C(=O)O)=C(Cl)CC[C@H]12)c1ccccc1` [LORACARBEF ANHYDROUS], the “inhibition zone (IZ)” value was 0 mm in [7]; 24 mm in [8]; 23 mm in assay [1]; 0 mm in assay [2]; 0 mm in assay [3]; 28 mm in assay [4]. Moreover, the “inhibition zone (IZ)” value in assay [5] and in assay [6] was 0 mm throughout.

The values above are taken from ChEMBL document CHEMBL1146029, “The synthesis and in vitro testing of structurally novel antibiotics derived from acylnitroso Diels-Alder adducts” (2006).
